Article PMC10085944 (Clinical Pharmacokinetics, 2023)
Where two headings read alike, the source gives them in different places.

Legend:
[1] = cited from earlier work
[2] = SBS patients; dose reduction by 50% recommended; cited from earlier work
[3] = SC; slow release of M1 and M2 from the SC depot; cited from earlier work
[4] = Safety and tolerability assessment in the Phase 1 renal impairment trial; format: in vivo, human
Method in brief: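 Subjects admitted the day before a single 10 mg SC abdominal dose, kept on site for the first 3 days, then seen as outpatients daily to Day 8, with follow-up on Day 11. Ongoing monitoring covered AE recording (MedDRA preferred terms), vital signs, 12-lead ECGs, clinical laboratory tests, physical examinations and injection-site reactions.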

native GLP-2: 33-amino acid intestinal growth factor secreted in response to nutrient intake
half-life ([1]; native GLP-2, in vivo): 5 to 7 min

teduglutide
AUC0–∞ and Cmax in moderate or severe renal impairment/ESRD [2]: elevated | half-life ([1]; teduglutide): approximately 2 h

Glepaglutide
effective half-life [3]: 88.3 h | serious AEs, deaths, or AEs leading to trial withdrawal ([4]; 16 subjects, single SC dose glepaglutide 10 mg): no serious AEs, deaths, or AEs leading to trial withdrawal | total number of AEs (all non-serious and mild) ([4]; reported in 3 of 16 subjects, single SC dose 10 mg): 6 | overall safety and tolerability ([4]; single SC dose 10 mg, normal renal function and severe renal impairment or ESRD): safe and well tolerated
